The results in this text go back to ChEMBL document CHEMBL1155718, “The complestatins as HIV-1 integrase inhibitors. Efficient isolation, structure elucidation, and inhibitory activities of isocomplestatin, chloropeptin I, new complestatins, A and B, and acid-hydrolysis products of chloropeptin I” (J Nat Prod, 2001).

Assay [1] addresses T1, Human immunodeficiency virus type 1 integrase (Human immunodeficiency virus 1, UniProt Q7ZJM1). As to the kind of experiment: Inhibition of HIV1 integrase 3' processing/strand transfer coupled activity. A digest of the protocol: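 In vitro assay with recombinant HIV-1 integrase that recapitulates the staged integration process, measuring coupled 3′-processing and strand transfer. IC50 was reported.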

Assay [2] has as its target T1, Human immunodeficiency virus type 1 integrase. As to the kind of experiment: Inhibition of HIV1 integrase strand transfer activity. A digest of the protocol:
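Staged strand transfer assay using complexes preassembled on viral donor DNA with recombinantly expressed HIV-1 integrase. IC50 was reported.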

The subject of assay [3] is Human immunodeficiency virus 1. Nature of the assay: Antiviral activity against HIV1 assessed as inhibition of viral spread in infected cells. The assay is classed as functional. Summed up:
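HIV-1 multiple-cycle replication (viral spread) assay in cell culture. Inhibition was expressed as IC95, and in some cases also as IC50.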

For assay [4], the system named is Human immunodeficiency virus. Nature of the assay: Antiviral activity against HIV PIC. Particulars: Human immunodeficiency virus 1, PIC. The assay is classed as functional, organism-based. A digest of the protocol: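 Preintegration complexes were isolated from HIV-1-infected cells and tested for integration activity in vitro. IC50 was reported.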
Assay [5] can be described thus: Inhibition of HIV1 recombinant gp120/CD4 interaction by ELISA.
In assay [6] the test system is Human immunodeficiency virus. Nature of the assay: Antiviral activity against HIV. The assay is classed as functional, organism-based. Particulars: Human immunodeficiency virus 1.
Assay [7] concerns the target T1, Human immunodeficiency virus type 1 integrase. As to the kind of experiment: Inhibition of disintegration activity of HIV1 intact integrase. A digest of the protocol:
(§1)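 Disintegration activity was measured with both full-length HIV-1 integrase and its catalytic core domain (amino acids 50-212). IC50 was reported.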

Assay [8] shares this target. As to the kind of experiment: Inhibition of integration activity of HIV1 intact integrase.
Assay [9] has the same target. As to the kind of experiment: Inhibition of disintegration activity of HIV1 integrase catalytic core domain (50 to 212). A digest of the protocol:
as §1

Some results are limits rather than exact numbers.

T1 sequence (Q7ZJM1 whole entry): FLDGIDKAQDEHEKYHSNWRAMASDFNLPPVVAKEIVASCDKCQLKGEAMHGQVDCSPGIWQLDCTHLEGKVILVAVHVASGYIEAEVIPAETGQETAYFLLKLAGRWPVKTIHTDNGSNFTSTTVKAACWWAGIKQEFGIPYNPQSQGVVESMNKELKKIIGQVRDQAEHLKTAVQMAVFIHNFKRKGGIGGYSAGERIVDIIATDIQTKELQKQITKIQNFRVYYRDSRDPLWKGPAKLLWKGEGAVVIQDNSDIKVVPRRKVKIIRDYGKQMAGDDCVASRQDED

In the case of `CN(C(=O)[C@H](N)c1cc(Cl)c(O)c(Cl)c1)[C@@H](Cc1ccc(Oc2cc3cc(c2O)-c2cccc4c(c[nH]c24)C[C@@H](N)C(=O)N[C@H](c2cc(Cl)c(O)c(Cl)c2)C(=O)N[C@H]3C(=O)O)cc1)C(=O)O`, the half-maximal inhibitory concentration (IC50) in [1] stood at 7.8 µM; in [2], 86 µM.
For the compound `CN1C(=O)[C@@H](c2cc(Cl)c(O)c(Cl)c2)NC(=O)[C@@H]2NC(=O)[C@@H](c3cc(Cl)c(O)c(Cl)c3)NC(=O)[C@H](N)Cc3c[nH]c4c(cccc34)-c3cc2cc(c3O)Oc2ccc(cc2)C[C@H]1C(=O)O`, the IC50 in assay [1] worked out at 0.5 µM; in [2], 6 µM. Also, the IC95 in assay [3] came to 7.5 µM.
Regarding `CN[C@@H](Cc1ccc(Oc2cc3cc(c2O)-c2cccc4c(c[nH]c24)C[C@@H](N)C(=O)N[C@H](c2cc(Cl)c(O)c(Cl)c2)C(=O)N[C@H]3C(=O)N[C@@H](C(=O)O)c2cc(Cl)c(O)c(Cl)c2)cc1)C(=O)O`, the values for the IC50 in assay [1] and in assay [2] were 3.8 µM and 45 µM, respectively.
`CN[C@@H](Cc1ccc(Oc2cc3cc(c2O)-c2cccc4c(c[nH]c24)C[C@@H](N)C(=O)N[C@H](c2cc(Cl)c(O)c(Cl)c2)C(=O)N[C@H]3C(=O)O)cc1)C(=O)O`: the IC50 in assay [1] is 28 µM; in assay [2] it was over 100 µM.
For `CN1C(=O)[C@@H](c2cc(Cl)c(O)c(Cl)c2)NC(=O)[C@@H]2NC(=O)[C@@H](c3cc(Cl)c(O)c(Cl)c3)NC(=O)[C@H](NC(=O)C(=O)c3cc(Cl)c(O)c(Cl)c3)Cc3c[nH]c4c(cccc34)-c3cc2cc(c3O)Oc2ccc(cc2)C[C@H]1C(=O)O`, the IC50 in assay [1] came to 0.6 µM; in assay [2], 8 µM. Besides, the IC95 in assay [3] was 5 µM.
For `CN1C(=O)[C@@H](c2cc(Cl)c(O)c(Cl)c2)NC(=O)[C@@H]2NC(=O)[C@@H](c3cc(Cl)c(O)c(Cl)c3)NC(=O)[C@H](NC(=O)C(=O)c3cc(Cl)c(O)c(Cl)c3)Cc3c[nH]c4c(cccc34)-c3cc2cc(c3O)Oc2ccc(cc2)C[C@H]1C(=O)N[C@@H](C(=O)O)c1ccc(O)cc1` [CHLOROPEPTIN], in that order: 0.4 µM, 5 µM and 5 µM.
Consider `CN1C(=O)[C@@H](c2cc(Cl)c(O)c(Cl)c2)NC(=O)[C@@H]2NC(=O)[C@@H](c3cc(Cl)c(O)c(Cl)c3)NC(=O)[C@H](NC(=O)C(=O)c3cc(Cl)c(O)c(Cl)c3)CC3(O)C(=O)Nc4cc(ccc43)-c3cc2cc(c3O)Oc2ccc(cc2)C[C@H]1C(=O)N[C@@H](C(=O)O)c1ccc(O)cc1` (stereo partly drawn) [COMPLESTATIN B], for which the IC50 in [1] turned out to be 1.7 µM; in assay [2], 12.5 µM.
Regarding `CN1C(=O)[C@@H](c2cc(Cl)c(O)c(Cl)c2)NC(=O)[C@@H]2NC(=O)[C@@H](c3cc(Cl)c(O)c(Cl)c3)NC(=O)[C@H](NC(=O)C(=O)c3cc(Cl)c(O)c(Cl)c3)CC3C(=O)Nc4cc(ccc43)-c3cc2cc(c3O)Oc2ccc(cc2)C[C@H]1C(=O)N[C@@H](C(=O)O)c1ccc(O)cc1` (stereo partly drawn) [COMPLESTATINS A], the figures for the IC50 in assay [1] and in [2] were 0.8 µM and 12.5 µM, respectively.
`CN1C(=O)[C@@H](c2cc(Cl)c(O)c(Cl)c2)NC(=O)[C@@H]2NC(=O)[C@@H](c3cc(Cl)c(O)c(Cl)c3)NC(=O)[C@H](NC(=O)C(=O)c3cc(Cl)c(O)c(Cl)c3)Cc3c[nH]c4cc(ccc34)-c3cc2cc(c3O)Oc2ccc(cc2)C[C@H]1C(=O)N[C@@H](C(=O)O)c1ccc(O)cc1` [ISOCOMPLESTATIN]: the IC50 in [4] worked out at 3 µM; in assay [5], 2 µM; in assay [6], 0.2 µM; in assay [1] it was 0.2 µM; in assay [7], 0.5 µM; in assay [2] it was 4 µM. Moreover, the IC50 in assay [8] was found to be 3 µM; in [9], 0.5 µM. Besides, the IC95 in [3] amounted to 5 µM.
